Assay results pooled from the literature.
Each line is one published result; the experiments were not run side by side.
Target: MAP kinase-interacting serine/threonine-protein kinase 2 (MKNK2, Homo sapiens, UniProt Q9HBH9)

Structure (SMILES)	test	setting	quantity	result
O=C(CSc1nc2nccnc2c(=O)n1CCc1ccccc1)Nc1nccs1	enzyme activity, inhibitor	10 µM	inhibition	-11%
CSc1nc(C)c(-c2ccnc(Nc3ccc(N4CCOCC4)cc3)c2)[nH]1	enzyme activity, inhibitor	10 µM	inhibition	94.9%
CCN(CC)CCNC(=O)c1c(C)[nH]c(/C=C2\C(=O)Nc3ccc(F)cc32)c1C	enzyme activity, inhibitor	0.3 µM	inhibition	-18%
COc1cc2c(N3CCN(C(=O)Nc4ccc(OC(C)C)cc4)CC3)ncnc2cc1OCCCN1CCCCC1	cell-free assay	0.5 µM	remaining signal	99%
COc1cc(-c2cn(C3CCc4ccccc4N(CC(F)(F)F)C3=O)nn2)ccc1-n1ccc(C)n1 (centres unmarked)	cell-free assay, competition with immobilised ligand	1 µM	remaining binding	66%
O=C1NC(=O)c2cc(Nc3ccc(F)cc3)c(Nc3ccc(F)cc3)cc21	cell-free assay	0.5 µM	remaining signal	101%
COc1cc(Nc2cnc(C#N)c(O[C@H](C)CN(C)C)n2)ncc1-c1cnn(C)c1	enzyme activity, inhibitor, radiometric	10 µM	remaining activity	112%
C[C@@H]1CN(c2cc(-c3nn(C)c4ccc(OC5(C)CC5)cc34)ncn2)C[C@H](C)O1	cell-free assay, competition with immobilised ligand	1 µM	remaining binding	67%
O=C(Nc1cnn(-c2csc(C(=O)NC3COC3)c2)c1)Nc1ccccc1Cl	enzyme activity, inhibitor	5 µM	remaining activity	99.3%
Cc1ncc(C(=O)Nc2ccc(CN3CCN(C)CC3)c(C(F)(F)F)c2)cc1C#Cc1cnc2cccnn12	enzyme activity, inhibitor	0.123 µM	inhibition	51%
Cn1c(=O)n(-c2ccc(C(C)(C)C#N)cc2)c2c3cc(-c4cnc5ccccc5c4)ccc3ncc21	enzyme activity, inhibitor	10 µM	remaining activity	94%
O=C1Nc2ccc(Cl)cc2C1=Cc1cc(Cl)c(O)c(Cl)c1	cell-free assay	0.5 µM	remaining signal	88.7%
CC(=O)N1CCC(c2ccc(C(=O)NC3=NCCN3)cc2C(F)(F)F)CC1	cell-free assay, competition with immobilised ligand	1 µM	remaining binding	100%
Clc1ccc(Nc2nnc(Cc3ccncc3)c3ccccc23)cc1	cell-free assay	0.5 µM	remaining signal	101%
CCC(=O)N[C@H]1CC[C@@H](C(=O)N(C)c2ccc(-c3nc4ccccc4o3)cc2)C1	cell-free assay, competition with immobilised ligand	1 µM	remaining binding	100%
Cc1ccc(C(=O)Nc2ccc(CN3CCN(C)CC3)c(C(F)(F)F)c2)cc1C#Cc1cnc2cccnn12	enzyme activity, inhibitor	23.5 nM	remaining activity	33%

Structure (SMILES)	test	setting	quantity	result
Cc1ccc(Nc2nccc(N(C)c3ccc4c(C)n(C)nc4c3)n2)cc1S(N)(=O)=O	enzyme activity, inhibitor	10 µM	inhibition	9%
CN([C@@H]1CCc2c(CC(=O)O)c3ccccc3n2C1)S(=O)(=O)c1ccc(F)cc1	cell-free assay, competition with immobilised ligand	1 µM	remaining binding	100%
Cc1ccc(NC(=O)c2ccc(C)c(C(F)(F)F)c2)cc1C#Cc1nn(C2CCC(O)CC2)c2ncnc(N)c12 (centres unmarked)	cell-free assay	10 µM	remaining signal	96%
CC(C)(C)c1nc(-c2cccc(NS(=O)(=O)c3c(F)cccc3F)c2F)c(-c2ccnc(N)n2)s1	enzyme activity, inhibitor, radiometric	1 µM	remaining activity	63%
Nc1nc(Nc2ccccc2)sc1C(=O)c1c(F)cccc1F	enzyme activity, inhibitor	10 µM	remaining activity	99%
NS(=O)(=O)c1cc(NC(=O)C2(c3ccccc3Cl)CC2)ccc1Oc1cccc(Cl)c1	cell-free assay, competition with immobilised ligand	1 µM	remaining binding	100%
CC(C)c1ccc(NC(=O)c2cccs2)c(-c2nc3ccccc3[nH]c2=O)c1	enzyme activity, inhibitor	1 µM	activity vs control	97%
Oc1cccc(-c2nc(N3CCOCC3)c3oc4ncccc4c3n2)c1	enzyme activity, inhibitor	10 µM	remaining activity	90%
CC(C)(C)C(=O)c1sc(NC2CCCCC2)nc1N	enzyme activity, inhibitor	10 µM	remaining activity	96%
CCN(CC)c1ccc(C2=NNC(=O)CC2C)cc1[N+](=O)[O-] (centres unmarked)	enzyme activity, inhibitor	10 µM	remaining activity	25%
FC(F)(F)Oc1cccc(-c2cnc3ccc(-c4ccncc4)nn23)c1	enzyme activity, inhibitor, radiometric	1 µM	activity vs control	66%
O=C(Nc1cnn(-c2csc(C(=O)NC3COC3)c2)c1)Nc1c(F)cccc1Cl	enzyme activity, inhibitor	5 µM	remaining activity	90.8%
Cn1nc(C(=O)NCc2ccc(C(=O)O)cc2)cc1-c1ccc2[nH]ccc2c1	cell-free assay, competition with immobilised ligand	0.1 µM	remaining binding	96%
CNC(=O)c1cc(Oc2ccc(NC(=O)Nc3ccc(Cl)c(C(F)(F)F)c3)cc2)ccn1	enzyme activity, inhibitor	10 µM	inhibition	90%
CS(=O)(=O)N1CCCC(NC(=O)[C@H](CCC2CCCCC2)NC(=O)c2ccc(CNC(=O)c3cnc4ccccn34)cc2)C1 (some centres unmarked)	cell-free assay, competition with immobilised ligand	0.1 µM	remaining binding	84%
CC/C(=N\NC(=O)NCc1cccc(O)c1)c1ccc(O)c(C)c1O	enzyme activity, inhibitor	0.1 µM	inhibition	-2.9%
